Active and inactive are the calls of the source. No cut-off for these calls is given here.
Tests used:
[1] = test system: A549; experiment: Cytotoxicity against human A549 cells after 24 hrs by MTT assay; assay type: functional; details: A549, 24 h, read-out: LD50 (the source's name)
How it was run: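 Human alveolar epithelial A549 cells (ATCC) grown in HAM F12 with glutamine plus 10% FBS at 37 °C, 5% CO2. Seeded at 10^5 cells/well; after 24 h, medium renewed and compounds (ethanol stocks; vehicle control 0.1% ethanol) added to final 0.02–400 µM for 24 h. Viable cells by MTT; LD50 from concentration–response; means of three independent experiments with triplicates.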

[2] = test system: A549; experiment: Cytotoxicity against human A549 cells assessed as PI positive cells after 24 hrs by flow cytometry; assay type: functional, cell-based
How it was run: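 A549 cells exposed 24 h to a range of compound concentrations, harvested by brief trypsinization, double-stained with Alexa Fluor 488 annexin V and propidium iodide, analysed by flow cytometry; percentage of cells positive for annexin V, PI or both scored against untreated control.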

[3] = test system: A549; experiment: Cytotoxicity against human A549 cells after 24 hrs by MTT assay in presence of 3-methyladenine; assay type: functional
How it was run: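 A549 (HAM F12/glutamine, 10% FBS, 37 °C, 5% CO2) pretreated 2 weeks with 10 mM 3-MA in flask, medium changed every 2 days. Then 10^5 cells/well seeded in medium with 3-MA plus compounds at 0.02–400 μM final (ethanol vehicle, 0.1%), 24 h. Viability by MTT, LD50 derived. Means SD, three independent experiments, triplicates.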

[4] = test system: A549; experiment: Induction of 3-methyladenine-inhibited autophagy in human A549 cells assessed as increase in ceramide levels
[5] = test system: A549; experiment: Cytotoxicity against human A549 cells after 24 hrs by MTT assay in absence of 3-methyladenine; assay type: functional
How it was run: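 A549 (ATCC) grown in HAM F12 with glutamine + 10% FBS, 37 °C, 5% CO2. Seeded 10^5 cells/well, medium renewed after 24 h, then exposed 24 h to 0.02–400 μM final (ethanol stock; 0.1% ethanol vehicle control). Viable cells by MTT; LD50 taken from curves. Means SD, three independent experiments in triplicate.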

| SMILES | CC50 [1] | Activity [2] | Activity [3] | Activity [4] | Activity [5] |
| --- | --- | --- | --- | --- | --- |
| CCCCCCCCCCCCCC[C@@H]1OC[C@H](N)[C@@H]1O [PACHASTRISSAMINE] | 130 nM | Dose-dependent effect | inactive | Dose-dependent effect |  |
| CCCCCCCCCCCCCC[C@H](O)[C@@H](O)[C@@H](N)CO |  |  | 29.4 µM |  | 28.2 µM |
| CCCCCCCCCCCCCC[C@H]1OC[C@H](N)[C@H]1O | 2500 nM | Dose-dependent effect | inactive |  |  |
| CCCCCCCCCCCCCC[C@@H]1OC[C@H](N)[C@H]1O | 1500 nM | Dose-dependent effect | inactive |  |  |
| CCCCCCCCCCCCCC[C@H]1OC[C@H](N)[C@@H]1O [2-EPI JASPINE B] | 1250 nM | Dose-dependent effect | inactive |  |  |
